{"source": "ChEMBL document CHEMBL4038313", "about": "“Expanding the Antiviral Spectrum of 3-Fluoro-2-(phosphonomethoxy)propyl Acyclic Nucleoside Phosphonates: Diamyl Aspartate Amidate Prodrugs” (J Med Chem, 2017)", "key": {"[1]": {"tested_on": "Human immunodeficiency virus 1", "test": "Antiviral activity against CXCR4-tropic HIV-1 NL4-3 infected in human TZM-bl cells assessed as inhibition of virus-induced cytopathic effect preincubated with cells for 30 mins followed by viral infection measured after 48 hrs in presence of p-24 HIV-1 Ag by luciferase reporter gene assay", "format": "functional, cell-based", "conditions": "Human immunodeficiency virus 1, NL4-3, TZM-bl", "summary_of_the_method": "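TZM-bl cells, 1 × 10^4 per well in DMEM with 10% FBS and 10 mM […], incubated 30 min at 37 °C with compound. Then HIV-1 NL4.3 (X4) or BaL (R5) added at 100 pg p24 Ag per well. After 48 h, cells lysed with luciferase substrate. Tat-induced luminescence read after 10 min dark incubation as a measure of replication.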"}, "[2]": {"test": "Cytotoxicity against human TZM-bl cells assessed as cell viability by tetrazolium dye assay", "format": "cell-based"}, "[3]": {"tested_on": "Human immunodeficiency virus 1", "test": "Antiviral activity against CXCR4-tropic HIV-1 NL4-3 infected in human PHA-stimulated PBMC assessed as inhibition of viral replication by measuring reduction in p24 antigen production preincubated with cells for 30 mins followed by viral infection measured on day 10 post infection in presence of IL-2 by ELISA", "format": "functional", "conditions": "Human immunodeficiency virus 1, NL4-3", "summary_of_the_method": "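PBMCs stimulated with 2 μg/mL PHA for 3 days at 37 °C, then 5 × 10^5 cells/ml preincubated 30 min at 37 °C with serial compound dilutions plus 2 ng/mL IL-2. Infected with 1500 pg/well HIV-1 BaL or 500 pg/well other isolates. IL-2 re-added on days 3 and 6. Supernatant p24 Ag measured by ELISA at day 10. EC50 is 50% inhibition of replication.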"}, "[4]": {"test": "Cytotoxicity against human PHA-stimulated PBMC assessed as cell viability by tetrazolium dye assay", "format": "cell-based"}, "[5]": {"test": "Selectivity index, ratio of CC50 for human TZM-bl cells to EC50 for CXCR4-tropic HIV-1 NL4-3 infected in human TZM-bl cells", "format": "toxicity, cell-based", "conditions": "read-out: Ratio CC50/EC50"}, "[6]": {"test": "Selectivity index, ratio of CC50 for human PHA-stimulated PBMCs to IC50 for CCR5 tropic HIV1 BaL infected in human PHA-stimulated PBMC"}, "[7]": {"test": "Cytotoxicity against human HepG2.2.15 cells assessed as cell viability by tetrazolium dye uptake assay", "format": "cell-based, HepG2 2.2.15", "summary_of_the_method": "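HepG2.2.15 cells (two integrated copies of HBV ayw1 genome) were seeded at 1.5 × 10^4 cells/well in DMEM with 2% FBS, 380 μg/mL G418, glutamine, antibiotics and nonessential amino acids. After 16−24 h, medium with various compound concentrations was added in triplicate and renewed on day 3. After 6 days of treatment, viability was read by MTS uptake and CC50 was calculated.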"}, "[8]": {"test": "Selectivity index, ratio of CC50 for HepG2.2.15 cells to EC50 for HBV ayw1 infected in human HepG2(2.2.15) cells assessed as reduction in viral replication by measuring extracellular viral DNA copy", "summary_of_the_method": "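HepG2.2.15 cells (two copies of HBV ayw1 genome), 1.5 × 10^4/well in DMEM with 2% FBS and 380 μg/mL G418. After 16–24 h, compound added in triplicate, medium with compound renewed at day 3. Supernatant collected at day 6, Pronase-treated, and extracellular HBV DNA measured by TaqMan qPCR (precore/core) against an HBV DNA standard curve. EC50/EC90 derived; CC50 by MTS uptake.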"}, "Hepatitis B virus": {"tested_on": "Hepatitis B virus", "test": "Antiviral activity against HBV ayw1 infected in human HepG2(2.2.15) cells assessed as reduction in viral replication by measuring intracellular viral DNA copy number after 6 days byr by real-time qPCR assay", "format": "functional, cell-based", "conditions": "ayw1, HepG2 2.2.15, 144 h", "summary_of_the_method": "(§1)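 Run as the HepG2.2.15 6-day assay (triplicate compound, medium with compound renewed at day 3). At the end, total intracellular DNA was isolated from the cells and HBV DNA copy number measured by TaqMan qPCR. EC50/EC90 derived; SI is CC50/EC50.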"}, "Human betaherpesvirus 5 [9]": {"tested_on": "Human betaherpesvirus 5", "test": "Antiviral activity against Human cytomegalovirus AD169 infected in HEL cells assessed as inhibition of virus-induced cytopathic effect", "format": "functional, cell-based", "conditions": "Human betaherpesvirus 5, AD169, HEL", "summary_of_the_method": "(§2)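 HEL fibroblast monolayers inoculated with 100 CCID50 HCMV (AD-169, Davis) or 20 PFU VZV (TK+ Oka, TK− 07-1). Adsorbed 1–2 h, inoculum removed, then incubated with compound dilutions. HCMV cytopathicity or VZV plaques scored once untreated infected controls reached completion. EC50 is 50% reduction. SI is CC50/EC50, and the potency ratio is the ratio of EC50s.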"}, "Human betaherpesvirus 5 [10]": {"tested_on": "Human betaherpesvirus 5", "test": "Antiviral activity against HCMV Davis strain infected in HEL cells assessed as inhibition of virus-induced cytopathic effect", "format": "functional, cell-based", "conditions": "Human betaherpesvirus 5, Davis", "summary_of_the_method": "as §2"}, "Human alphaherpesvirus 3 [11]": {"tested_on": "Human alphaherpesvirus 3", "test": "Antiviral activity against thymidine kinase expressing Varicella-Zoster virus Oka strain assessed as inhibition of plaque formation", "format": "functional", "conditions": "Human alphaherpesvirus 3, strain Oka vaccine", "summary_of_the_method": "as §2"}, "[12]": {"test": "Cytotoxic activity against HEL cells assessed as alteration of cell morphology after 3 days by microscopic method", "format": "cell-based", "conditions": "human", "summary_of_the_method": "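HEL cells with compound; MCC is the lowest concentration giving microscopically detectable alteration of cell morphology.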"}, "[13]": {"test": "Stability of the compound in pH 1 buffer at 2 mg after 5 hrs by 31P NMR spectroscopy", "format": "physicochemical", "conditions": "pH 1, 5 h", "summary_of_the_method": "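2.0 mg compound in 0.2 mL acetone-d6 plus 0.3 mL pH 1 buffer (equal parts 0.2 M HCl and 0.2 M KCl). In situ 31P NMR (202 MHz) at 37 °C, spectra every 30 min over 14 h.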"}, "[14]": {"test": "Stability of the compound in phosphate buffer of pH 8 at 1 mg after 1 hr by 31P NMR spectroscopy", "format": "physicochemical", "conditions": "pH 8, 1 h", "summary_of_the_method": "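1 mg compound in 0.2 mL acetone-d6 plus 0.3 mL pH 8 buffer (0.1 M Na2HPO4 adjusted with 0.1 M HCl). In situ 31P NMR (202 MHz) at 37 °C, spectra every 30 min over 14 h.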"}, "[15]": {"test": "Selectivity index, ratio of CC50 for HEL cells to EC50 for thymidine kinase deficient Varicella-Zoster virus 07-1", "format": "toxicity", "conditions": "human, read-out: Ratio CC50/EC50", "summary_of_the_method": "as §2"}, "[16]": {"tested_on": "Human immunodeficiency virus 1", "test": "Potency index, ratio of (S)-9-[3-Fluoro-2-(phosphonomethoxy)propyl]adenine EC50 to compound EC50 for CXCR4-tropic HIV-1 NL4-3 infected in human TZM-bl cells", "format": "functional"}, "[17]": {"test": "Selectivity index, ratio of CC50 for HepG2.2.15 cells to EC50 for HBV ayw1 infected in human HepG2(2.2.15) cells assessed as reduction in viral replication by measuring intracellular viral DNA copy", "summary_of_the_method": "as §1"}, "[18]": {"tested_on": "Human immunodeficiency virus 1", "test": "Potency index, ratio of (S)-9-[3-Fluoro-2-(phosphonomethoxy)propyl]adenine EC50 to compound EC50 for CCR5 tropic HIV1 BaL infected in human TZM-bl cells", "format": "functional"}, "Human alphaherpesvirus 3 [19]": {"tested_on": "Human alphaherpesvirus 3", "test": "Potency index, ratio of (S)-9-[3-Fluoro-2-(phosphonomethoxy)propyl]adenine EC50 to compound EC50 for thymidine kinase expressing Varicella-Zoster virus Oka", "format": "functional, strain Oka vaccine", "summary_of_the_method": "as §2"}, "Human alphaherpesvirus 3 [20]": {"tested_on": "Human alphaherpesvirus 3", "test": "Potency index, ratio of (S)-9-[3-Fluoro-2-(phosphonomethoxy)propyl]adenine EC50 to compound EC50 for thymidine kinase deficient Varicella-Zoster virus 07-1", "format": "functional", "summary_of_the_method": "as §2"}}, "note": "pEC50, pIC50: −log10 of the molar value.", "data": [{"molecule": "CCCCCOC(=O)C[C@H](NP(=O)(CO[C@H](CF)Cn1cnc2c(N)ncnc21)Oc1ccccc1)C(=O)OCCCCC", "note": "(some centres not stated)", "values": [{"measurement": "pEC50", "setting": "[1]", "value": 8.00}, {"measurement": "CC50", "setting": "[2]", "value": 33.2, "unit": "µM"}, {"measurement": "pIC50", "setting": "[3]", "value": 8.52}, {"measurement": "CC50", "setting": "[4]", "value": 2.48, "unit": "µM"}, {"measurement": "selectivity ratio", "setting": "[5]", "value": 3320}, {"measurement": "Ratio CC50/IC50", "setting": "[6]", "value": ">113"}, {"measurement": "CC50", "setting": "[7]", "value": "20.3 to 22.6", "unit": "µM"}, {"measurement": "Ratio CC50/EC50", "setting": "[8]", "value": 2256}, {"measurement": "pEC50", "setting": "Hepatitis B virus", "value": 7.70}, {"measurement": "EC90", "setting": "Hepatitis B virus", "value": 6.08, "unit": "µM"}, {"measurement": "pEC50", "setting": "Human betaherpesvirus 5 [9]", "value": 5.40}, {"measurement": "pEC50", "setting": "Human betaherpesvirus 5 [10]", "value": 5.20}, {"measurement": "pEC50", "setting": "Human alphaherpesvirus 3 [11]", "value": 7.30}, {"measurement": "MCC at 72 h", "setting": "[12]", "value": 31.4, "unit": "µM"}, {"measurement": "Stability", "setting": "[13]", "value": "Stable"}, {"measurement": "Stability", "setting": "[14]", "value": "Stable"}, {"measurement": "selectivity ratio", "setting": "[15]", "value": 34}, {"measurement": "Ratio EC50", "setting": "[16]", "value": 600}, {"measurement": "Ratio CC50/EC50", "setting": "[17]", "value": 1017}, {"measurement": "Ratio EC50", "setting": "[18]", "value": 1500}, {"measurement": "Ratio EC50", "setting": "Human alphaherpesvirus 3 [19]", "value": 2000}, {"measurement": "Ratio EC50", "setting": "Human alphaherpesvirus 3 [20]", "value": 2000}]}]}
